Data: ChEMBL document CHEMBL1806401, “Highly improved metabolic stability and pharmacokinetics of indium-111-DOTA-gastrin conjugates for targeting of the gastrin receptor” (J Med Chem, 2011)
Peptide text beside a SMILES is read from it.

Assays:
[1] = molecular target: T1, Gastrin/cholecystokinin type B receptor (Homo sapiens, UniProt P32239); assay: Displacement of [125I]CCK from gastrin receptor isolated from human tumor tissues
T1 sequence (P32239 whole entry): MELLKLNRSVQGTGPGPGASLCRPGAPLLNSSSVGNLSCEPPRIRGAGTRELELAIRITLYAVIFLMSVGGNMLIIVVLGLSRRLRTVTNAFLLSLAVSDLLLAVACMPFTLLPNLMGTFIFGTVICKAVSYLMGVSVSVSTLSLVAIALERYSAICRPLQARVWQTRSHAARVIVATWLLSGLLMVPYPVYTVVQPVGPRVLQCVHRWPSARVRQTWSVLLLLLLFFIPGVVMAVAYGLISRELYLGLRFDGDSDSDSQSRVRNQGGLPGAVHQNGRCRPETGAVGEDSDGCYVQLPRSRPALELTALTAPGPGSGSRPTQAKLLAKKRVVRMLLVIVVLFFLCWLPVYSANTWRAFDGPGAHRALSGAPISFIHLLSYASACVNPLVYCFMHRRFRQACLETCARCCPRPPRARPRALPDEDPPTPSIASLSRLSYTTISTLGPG
Outline: (§1)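 Surgically resected human tumor tissues expressing CCK-1 or gastrin receptors; 125I-CCK incubation medium with increasing amounts of competitor added to generate competitive inhibition curves.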

[2] = molecular target: T2, Cholecystokinin receptor type A (Homo sapiens, UniProt P32238); assay: Displacement of [125I]CCK from CCK1 receptor isolated from human tumor tissues; outline: as §1
T2 sequence (P32238 whole entry): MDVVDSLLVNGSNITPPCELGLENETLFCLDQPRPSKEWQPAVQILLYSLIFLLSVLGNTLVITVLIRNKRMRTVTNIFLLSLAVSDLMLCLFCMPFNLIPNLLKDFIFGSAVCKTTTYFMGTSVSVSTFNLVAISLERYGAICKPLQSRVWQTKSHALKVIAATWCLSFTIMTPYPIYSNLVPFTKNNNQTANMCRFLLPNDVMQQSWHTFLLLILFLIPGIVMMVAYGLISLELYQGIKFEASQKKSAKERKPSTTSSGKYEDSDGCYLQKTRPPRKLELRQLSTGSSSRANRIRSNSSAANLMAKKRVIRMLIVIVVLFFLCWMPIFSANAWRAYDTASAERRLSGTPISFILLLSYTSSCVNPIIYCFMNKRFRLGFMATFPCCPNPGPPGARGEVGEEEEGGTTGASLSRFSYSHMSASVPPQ

[3] = molecular target: T3, Gastrin/cholecystokinin type B receptor (Rattus norvegicus, UniProt P30553); assay: Agonist activity at gastrin receptor in rat AR4-2J cells assessed as intracellular calcium mobilization by fluorescence assay; type: functional, cell-based
T3 sequence (P30553 whole entry): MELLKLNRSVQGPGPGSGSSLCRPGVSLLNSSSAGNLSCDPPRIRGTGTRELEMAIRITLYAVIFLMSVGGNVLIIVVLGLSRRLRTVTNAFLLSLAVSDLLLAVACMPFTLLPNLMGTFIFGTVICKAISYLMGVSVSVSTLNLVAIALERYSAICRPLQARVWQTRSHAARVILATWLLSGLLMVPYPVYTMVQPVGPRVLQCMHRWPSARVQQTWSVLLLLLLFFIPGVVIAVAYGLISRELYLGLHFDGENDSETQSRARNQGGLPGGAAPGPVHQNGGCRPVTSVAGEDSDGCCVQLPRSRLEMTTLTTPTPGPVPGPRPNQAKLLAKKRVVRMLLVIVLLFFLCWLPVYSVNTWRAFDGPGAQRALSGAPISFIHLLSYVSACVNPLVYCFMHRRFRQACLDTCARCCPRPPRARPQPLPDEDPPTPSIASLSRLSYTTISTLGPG
Outline: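 AR4-2J cells seeded 50 000/well, cultured 1 day at 37 C, 5% CO2, then loaded with Ca dye in HBSS/20 mM HEPES with 2.5 mM probenecid for 1 h at 37 C. Peptides added as 1:3 serial dilutions in HBSS/HEPES/0.1% BSA/0.05% pluronic acid, diluted 1:6 on addition. Fluorescence (ex 485/em 525 nm) read 4 min at room temperature; Fmax with ionomycin; EC50 from four-parameter fit.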

| Structure (SMILES) | IC50 [1] [nM] | IC50 [2] [nM] | EC50 [3] [nM] |
| --- | --- | --- | --- |
| CSCC[C@H](NC(=O)[C@H](Cc1c[nH]c2ccccc12)NC(=O)CNC(=O)[C@H](Cc1ccc(O)cc1)NC(=O)[C@H](C)NC(=O)[C@@H](CO)NC(=O)[C@@H](CO)NC(=O)[C@@H](CO)NC(=O)CN1CCN(CC(=O)O)CCN(CC(=O)O)CCN(CC(=O)O)CC1)C(=O)N[C@@H](CC(=O)O)C(=O)N[C@@H](Cc1ccccc1)C(N)=O | 0.6 | > 700 |  |
| CSCC[C@H](NC(=O)[C@H](Cc1c[nH]c2ccccc12)NC(=O)CNC(=O)[C@H](Cc1ccc(O)cc1)NC(=O)[C@H](C)NC(=O)[C@@H](CCC(N)=O)NC(=O)[C@@H](CCC(N)=O)NC(=O)CN1CCN(CC(=O)O)CCN(CC(=O)O)CCN(CC(=O)O)CC1)C(=O)N[C@@H](CC(=O)O)C(=O)N[C@@H](Cc1ccccc1)C(N)=O | 0.8 | > 700 |  |
| CCCC[C@H](NC(=O)[C@H](Cc1c[nH]c2ccccc12)NC(=O)CNC(=O)[C@H](Cc1ccc(O)cc1)NC(=O)[C@H](C)NC(=O)[C@@H](CCC(N)=O)NC(=O)[C@@H](CCC(N)=O)NC(=O)[C@@H](CCC(N)=O)NC(=O)CN1CCN(CC(=O)O)CCN(CC(=O)O)CCN(CC(=O)O)CC1)C(=O)N[C@@H](CC(=O)O)C(=O)N[C@@H](Cc1ccccc1)C(N)=O | 1.6 | > 700 |  |
| CSCC[C@H](NC(=O)[C@H](Cc1c[nH]c2ccccc12)NC(=O)CNC(=O)[C@H](Cc1ccc(O)cc1)NC(=O)[C@H](C)NC(=O)[C@@H](CCC(N)=O)NC(=O)[C@@H](CCC(N)=O)NC(=O)[C@@H](CCC(N)=O)NC(=O)[C@@H](CCC(N)=O)NC(=O)CN1CCN(CC(=O)O)CCN(CC(=O)O)CCN(CC(=O)O)CC1)C(=O)N[C@@H](CC(=O)O)C(=O)N[C@@H](Cc1ccccc1)C(N)=O | 2.4 | > 700 |  |
| CSCC[C@H](NC(=O)[C@H](Cc1c[nH]c2ccccc12)NC(=O)CNC(=O)[C@H](Cc1ccc(O)cc1)NC(=O)[C@H](C)NC(=O)[C@H](CCC(=O)O)NC(=O)[C@H](CCC(=O)O)NC(=O)[C@H](CCC(=O)O)NC(=O)[C@H](CCC(=O)O)NC(=O)[C@H](CCC(=O)O)NC(=O)[C@H](CCC(=O)O)NC(=O)CN1CCN(CC(=O)O)CCN(CC(=O)O)CCN(CC(=O)O)CC1)C(=O)N[C@@H](CC(=O)O)C(=O)N[C@@H](Cc1ccccc1)C(N)=O | 0.7 | > 700 |  |
| CSCC[C@H](NC(=O)[C@H](Cc1c[nH]c2ccccc12)NC(=O)CNC(=O)[C@H](Cc1ccc(O)cc1)NC(=O)[C@H](C)NC(=O)[C@@H](CO)NC(=O)[C@@H](CO)NC(=O)CN1CCN(CC(=O)O)CCN(CC(=O)O)CCN(CC(=O)O)CC1)C(=O)N[C@@H](CC(=O)O)C(=O)N[C@@H](Cc1ccccc1)C(N)=O | 0.9 | > 700 |  |
| CSCC[C@H](NC(=O)[C@H](Cc1c[nH]c2ccccc12)NC(=O)CNC(=O)[C@H](Cc1ccc(O)cc1)NC(=O)[C@H](C)NC(=O)[C@@H](CCC(N)=O)NC(=O)[C@@H](CCC(N)=O)NC(=O)[C@@H](CCC(N)=O)NC(=O)CN1CCN(CC(=O)O)CCN(CC(=O)O)CCN(CC(=O)O)CC1)C(=O)N[C@@H](CC(=O)O)C(=O)N[C@@H](Cc1ccccc1)C(N)=O (HELM PEPTIDE1{[O=C(O)CN1CCN(CC(=O)O)CCN(CC(=O)[*:2])CCN(CC(=O)O)CC1].[dQ].[dQ].[dQ].A.Y.G.W.M.D.F.[am]}$$$$V2.0) | 3.6 | > 700 | 0.27 |
| CSCC[C@H](NC(=O)[C@H](Cc1c[nH]c2ccccc12)NC(=O)CNC(=O)[C@H](Cc1ccc(O)cc1)NC(=O)[C@H](C)NC(=O)[C@@H](CCC(N)=O)NC(=O)[C@@H](CCC(N)=O)NC(=O)[C@@H](CCC(N)=O)NC(=O)[C@@H](CCC(N)=O)NC(=O)[C@@H](CCC(N)=O)NC(=O)[C@@H](CCC(N)=O)NC(=O)CN1CCN(CC(=O)O)CCN(CC(=O)O)CCN(CC(=O)O)CC1)C(=O)N[C@@H](CC(=O)O)C(=O)N[C@@H](Cc1ccccc1)C(N)=O (HELM PEPTIDE1{[O=C(O)CN1CCN(CC(=O)O)CCN(CC(=O)[*:2])CCN(CC(=O)O)CC1].[dQ].[dQ].[dQ].[dQ].[dQ].[dQ].A.Y.G.W.M.D.F.[am]}$$$$V2.0) | 2.4 | > 700 | 0.41 |
